Measured values: ChEMBL document CHEMBL1124538, “Mono and bis(bioreductive) alkylating agents: synthesis and antitumor activities in a B16 melanoma model” (J Med Chem, 1989)
Values joined by “and” are separate entries in the source; they are usually repeats but may differ in a detail not shown here. Equal values may be shown once.

Legend:
Mus musculus [1] = assay: (§1) Percent B16 melanoma growth inhibition at dose 10 mg/kg in mice; type: functional; settings: B16, dose 10 mg/kg
How it was run: (§2)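 B16 brei (1:10 w/v in HBSS, 0.5 mL) was implanted sc into female BDF1 mice. Mice got ip doses for 9 consecutive days after the tumor became palpable, in saline, 0.3% Klucel or 0.33% Klucel/NaHCO3. Serial tumor diameters were measured. Inhibition = 100 − [(change in average tumor diameter, treated/control) × 100]; active if ≥25%.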

Mus musculus [2] = assay: (§3) Antitumor efficacy against subcutaneously implanted B16 melanoma tumor in BDF1 hybrid mice, administered intraperitoneally with 10 mg/kg of compound; type: functional
How it was run: (§4)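 Female BDF1 mice received 0.5 mL B16 tumor brei sc into the shaved dorsoscapular area; the brei was a 1:10 w/v dilution in HBSS from tumor passaged sc in C57BL/6 mice. Dosing was ip for 9 consecutive days once the tumor was palpable, in saline, 0.3% Klucel or 0.33% Klucel/NaHCO3. Mice were observed daily for up to 120 days. %T/C is median survival treated/control (NCI Instruction 14); active if ≥140.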

Mus musculus [3] = assay: Antitumor efficacy against subcutaneously implanted B16 melanoma tumor in BDF1 hybrid mice, administered intraperitoneally with 20 mg/kg of compound; type: functional; how it was run: as §4
B16 [4] = assay: Percent B16 melanoma growth inhibition at dose 20 mg/kg in mice; type: functional, Mus musculus; settings: for inhibition in vivo at 20 mg/kg: Mus musculus, B16, dose 20 mg/kg; how it was run: as §2
B16 [5] = assay: as §1; type: functional, Mus musculus; settings: for inhibition in vivo at 10 mg/kg: Mus musculus, B16, dose 10 mg/kg; for Inhibition: dose 10 mg/kg; how it was run: as §2
B16 [6] = assay: Percent B16 melanoma growth inhibition at dose 4 mg/kg in mice; type: functional; settings: Mus musculus; how it was run: as §2
Mus musculus [7] = assay: Antitumor efficacy against subcutaneously implanted B16 melanoma tumor in BDF1 hybrid mice, administered intraperitoneally with 4 mg/kg of compound; type: functional; how it was run: as §4
Mus musculus [8] = assay: Compound was tested for increase in life span of P388 leukemia bearing mice at dose of 40 mg/Kg; Showed Toxicity, and weight loss; type: organism-based; settings: in vivo
Mus musculus [9] = assay: Compound was tested for increase in life span of P388 leukemia bearing mice at dose of 5 mg/Kg; Did nto increase significantly; type: functional, organism-based
Mus musculus [10] = assay: Compound was tested for increase in life span of P388 leukemia bearing mice at dose of 10 mg/Kg; Did nto increase significantly; type: functional, organism-based
Mus musculus [11] = assay: Compound was tested for increase in life span of P388 leukemia bearing mice at dose of 20 mg/Kg; Showed Toxicity, and weight loss; type: organism-based; settings: in vivo
B16 [12] = assay: as §3; type: functional, Mus musculus; how it was run: as §4

O=C1C=C(CCl)C(=O)C=C1CCl
inhibition in vivo at 10 mg/kg (Mus musculus [1]): 4% | T/C (Mus musculus [2]): 104%

O=C1C=C(COC(=O)CCC(=O)O)C(=O)C(COC(=O)CCC(=O)O)=C1
T/C (Mus musculus [3]; 20 mg/kg): 110% and 130% | inhibition in vivo at 20 mg/kg (B16 [4]): 23% | Inhibition (B16 [4]; dose 20 mg/kg): 29%

O=C1C=C(CBr)C(=O)C(CBr)=C1
inhibition in vivo at 10 mg/kg (B16 [5]): 24% | T/C (Mus musculus [2]): 105%

CC(=O)OCC1=CC(=O)C=CC1=O
inhibition in vivo at 4 mg/kg (B16 [6]): 31% | T/C (Mus musculus [7]): 144% | T/C (Mus musculus [3]): 142% | Increase in life-span (Mus musculus [8]): Did nto increase significantly | Increase in life-span (Mus musculus [9]): Did nto increase significantly | Increase in life-span (Mus musculus [10]): Did nto increase significantly | inhibition in vivo at 20 mg/kg (B16 [4]): 63% | Increase in life-span (Mus musculus [11]): Did nto increase significantly

O=C1C=C(CCC2=CC(=O)C(CBr)=CC2=O)C(=O)C=C1CBr
inhibition in vivo at 10 mg/kg (B16 [5]): 16% | T/C (Mus musculus [2]): 102%

O=C1C=C(CBr)C(=O)C=C1CBr
inhibition in vivo at 10 mg/kg (B16 [5]): 20% | Inhibition (B16 [5]): 30% | T/C (Mus musculus [2]; 10 mg/kg): 140% and 118%

O=C(O)CCC(=O)OCC1=CC(=O)C(COC(=O)CCC(=O)O)=CC1=O
inhibition in vivo at 10 mg/kg (B16 [5]): 38% | Inhibition (B16 [5]): 19% | T/C (Mus musculus [2]; 10 mg/kg): 115% and 111%

COC1=CC(=O)C(COC(C)=O)=CC1=O
inhibition in vivo at 10 mg/kg (B16 [5]): 0% | T/C (Mus musculus [2]): 110%

O=C(O)CCC(=O)OCC1=CC(=O)C(CCC2=CC(=O)C(COC(=O)CCC(=O)O)=CC2=O)=CC1=O
T/C (Mus musculus [2]; 10 mg/kg): 123% and 106%

O=C1C=C(CO)C(=O)C(CO)=C1
inhibition in vivo at 10 mg/kg (B16 [5]): 19% | T/C (Mus musculus [3]): 171% | T/C (Mus musculus [2]): 90% | inhibition in vivo at 20 mg/kg (B16 [4]): 36%

CC(=O)OCC1=CC(=O)C=C(COC(C)=O)C1=O
inhibition in vivo at 10 mg/kg (B16 [5]): 13% | T/C (Mus musculus [2]): 100%

O=C1C=CC(=O)C(COC(=O)CCC(=O)O)=C1
T/C (B16 [12]): 130% | inhibition in vivo at 10 mg/kg (B16 [5]): 27% | Inhibition (B16 [5]): 32% | T/C (Mus musculus [3]): 115% | T/C (Mus musculus [2]): 164% | inhibition in vivo at 20 mg/kg (B16 [4]): 19%

CC(=O)OCC1=CC(=O)C(CCC2=CC(=O)C(COC(C)=O)=CC2=O)=CC1=O
inhibition in vivo at 10 mg/kg (B16 [5]): 16% | T/C (Mus musculus [2]): 129%
